From ChEMBL document CHEMBL1148560, “Synthesis and biological evaluation of novel C (7) modified chrysin analogues as antibacterial agents” (2006)
Values after ≈ are worked out from the molar mass of the structure shown.

Legend:
Type in all cases: functional
[1] = test system: Bacillus subtilis; assay: Antibacterial activity against gram positive Bacillus subtilis MTCC 441
Summary of the method: (§1)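 MIC determined by broth dilution per NCCL standards; test panel comprised Gram-positive Bacillus subtilis (MTCC 441), Bacillus sphaericus (MTCC 11), Staphylococcus aureus (MTCC 96) and Gram-negative Chromobacterium violaceum (MTCC 2656), Klebsiella aerogenes (MTCC 39), Pseudomonas aeruginosa (MTCC 741); highest concentration tested 200 μg/ml; penicillin and streptomycin run under identical conditions as reference agents.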

[2] = test system: Lysinibacillus sphaericus; assay: Antibacterial activity against gram positive Bacillus sphaericus (MTCC 11)
Summary of the method: (§2)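 MICs were determined by broth dilution following National Committee for Clinical Laboratory (NCCL) standards. The same conditions were used for penicillin and streptomycin as reference agents.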

[3] = test system: Staphylococcus aureus; assay: Antibacterial activity against gram positive Staphylococcus aureus(MTCC 96); summary of the method: as §1
[4] = test system: Klebsiella aerogenes; assay: Antibacterial activity against gram negative Klebsiella aerogenes(MTCC 39); summary of the method: as §1
[5] = test system: Chromobacterium violaceum; assay: Antibacterial activity against gram negative Chromobacterium violaceum(MTCC 2656); summary of the method: as §1
[6] = test system: Pseudomonas aeruginosa; assay: Antibacterial activity against gram negative Pseudomonas aeruginosa (MTCC 741); summary of the method: as §2

Compound | MIC [1] | MIC [2] | MIC [3] | MIC [4] | MIC [5] | MIC [6]
CN(C)CCCCCCOc1cc(O)c2c(=O)cc(-c3ccccc3)oc2c1 | 12.5 µg/mL (≈ 32.8 µM) | 12.5 µg/mL (≈ 32.8 µM) | 25 µg/mL (≈ 65.5 µM) | 25 µg/mL (≈ 65.5 µM) | 25 µg/mL (≈ 65.5 µM) | 
O=c1cc(-c2ccccc2)oc2cc(OCCCCCCN3CCOCC3)cc(O)c12 | 25 µg/mL (≈ 59 µM) | 25 µg/mL (≈ 59 µM) | 25 µg/mL (≈ 59 µM) | 25 µg/mL (≈ 59 µM) | 25 µg/mL (≈ 59 µM) | 
CN(C)CCCOc1cc(O)c2c(=O)cc(-c3ccccc3)oc2c1 | 25 µg/mL (≈ 73.7 µM) | 12.5 µg/mL (≈ 36.8 µM) | 12.5 µg/mL (≈ 36.8 µM) | 25 µg/mL (≈ 73.7 µM) | 12.5 µg/mL (≈ 36.8 µM) | 
O=c1cc(-c2ccccc2)oc2cc(OCCCCN3CCOCC3)cc(O)c12 | 6.25 µg/mL (≈ 15.8 µM) | 6.25 µg/mL (≈ 15.8 µM) | 12.5 µg/mL (≈ 31.6 µM) | 12.5 µg/mL (≈ 31.6 µM) | 6.25 µg/mL (≈ 15.8 µM) | 
O=c1cc(-c2ccccc2)oc2cc(OCCCCCCN3CCCCC3)cc(O)c12 | 25 µg/mL (≈ 59.3 µM) | 12.5 µg/mL (≈ 29.7 µM) | 25 µg/mL (≈ 59.3 µM) | 25 µg/mL (≈ 59.3 µM) | 25 µg/mL (≈ 59.3 µM) | 
CN1CCN(CCCOc2cc(O)c3c(=O)cc(-c4ccccc4)oc3c2)CC1 | 12.5 µg/mL (≈ 31.7 µM) | 12.5 µg/mL (≈ 31.7 µM) | 25 µg/mL (≈ 63.4 µM) | 25 µg/mL (≈ 63.4 µM) | 12.5 µg/mL (≈ 31.7 µM) | 
O=c1cc(-c2ccccc2)oc2cc(OCCCN3CCCCC3)cc(O)c12 | 25 µg/mL (≈ 65.9 µM) | 12.5 µg/mL (≈ 32.9 µM) | 12.5 µg/mL (≈ 32.9 µM) | 25 µg/mL (≈ 65.9 µM) | 6.25 µg/mL (≈ 16.5 µM) | 
CN1CCN(CCCCOc2cc(O)c3c(=O)cc(-c4ccccc4)oc3c2)CC1 | 25 µg/mL (≈ 61.2 µM) | 6.25 µg/mL (≈ 15.3 µM) | 12.5 µg/mL (≈ 30.6 µM) | 12.5 µg/mL (≈ 30.6 µM) | 6.25 µg/mL (≈ 15.3 µM) | 
O=c1cc(-c2ccccc2)oc2cc(OCCCCN3CCCCC3)cc(O)c12 | 12.5 µg/mL (≈ 31.8 µM) | 12.5 µg/mL (≈ 31.8 µM) | 25 µg/mL (≈ 63.5 µM) | 25 µg/mL (≈ 63.5 µM) | 6.25 µg/mL (≈ 15.9 µM) | 
CN(C)CCCCOc1cc(O)c2c(=O)cc(-c3ccccc3)oc2c1 | 6.25 µg/mL (≈ 17.7 µM) | 6.25 µg/mL (≈ 17.7 µM) | 25 µg/mL (≈ 70.7 µM) | 25 µg/mL (≈ 70.7 µM) | 12.5 µg/mL (≈ 35.4 µM) | 
O=c1cc(-c2ccccc2)oc2cc(OCCCN3CCOCC3)cc(O)c12 | 12.5 µg/mL (≈ 32.8 µM) | 12.5 µg/mL (≈ 32.8 µM) | 25 µg/mL (≈ 65.5 µM) | 25 µg/mL (≈ 65.5 µM) | 12.5 µg/mL (≈ 32.8 µM) | 
CN1CCN(CCCCCCOc2cc(O)c3c(=O)cc(-c4ccccc4)oc3c2)CC1 | 25 µg/mL (≈ 57.3 µM) | 25 µg/mL (≈ 57.3 µM) | 12.5 µg/mL (≈ 28.6 µM) | 25 µg/mL (≈ 57.3 µM) | 12.5 µg/mL (≈ 28.6 µM) | 
O=c1cc(-c2ccccc2)oc2cc(O)cc(O)c12 [CHRYSIN] | 50 µg/mL (≈ 197 µM) | 25 µg/mL (≈ 98.3 µM) | 50 µg/mL (≈ 197 µM) | 50 µg/mL (≈ 197 µM) | 25 µg/mL (≈ 98.3 µM) | 
CC1(C)S[C@@H]2[C@H](NC(=O)Cc3ccccc3)C(=O)N2[C@H]1C(=O)O [PENICILLIN G] | 1.56 µg/mL (≈ 4.67 µM) | 3.12 µg/mL (≈ 9.35 µM) | 1.56 µg/mL (≈ 4.67 µM) | 6.25 µg/mL (≈ 18.7 µM) | 12.5 µg/mL (≈ 37.4 µM) | 6.25 µg/mL (≈ 18.7 µM)
CN[C@@H]1[C@H](O[C@H]2[C@H](O[C@H]3[C@H](O)[C@@H](O)[C@H](N=C(N)N)[C@@H](O)[C@@H]3N=C(N)N)O[C@@H](C)[C@]2(O)C=O)O[C@@H](CO)[C@H](O)[C@H]1O [STREPTOMYCIN] | 6.25 µg/mL (≈ 10.7 µM) | 12.5 µg/mL (≈ 21.5 µM) | 6.25 µg/mL (≈ 10.7 µM) | 1.56 µg/mL (≈ 2.69 µM) | 3.12 µg/mL (≈ 5.37 µM) | 1.56 µg/mL (≈ 2.69 µM)
